OXTR ag – human OXTR agonism. CHO-OTR cells, Fluo-8 calcium fluorescence; normalized: DMSO 0%, oxytocin 100%. AID 2435. activation, % at 3 µM. 320,000 tested, 0.32% active. P30559;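 active means activation above the mean of all tested compounds plus 3 SD, cutoff set per screening run, cut at about 20% in these data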;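 further: peak over basal fluorescence ratio from a 100 s FLIPR kinetic read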
OXTR potentiate – human OXTR potentiation | 320,000 tested, 0.061% active | activation, % at 3 µM | P30559 | CHO-OTR cells, Fluo-8 calcium fluorescence, potentiator mode; 0% = oxytocin EC15, 100% = EC100;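 active means activation above that plate's cutoff, the mean activation of tested compounds plus 3 SD, cut at about 6.6% in these data, passing the limit was not always enough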;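 further: 100% uses oxytocin at 75 nM as the full agonist control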
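Assay system: CHO cell line stably expressing human OTR | Also added: Oxytocin at about EC15, sub-maximal agonist stimulus | Times: Compound 6 min at room temperature before oxytocin, 100 s read | Measured by: Fluo-8 intracellular calcium fluorescence, ex 470-495, em 515-575 nm | Controls: EC15 oxytocin alone as 0%, 75 nM oxytocin as 100%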
zfTRPN1 agonist – zebrafish TRPN1 (NompC) channel agonism; HEK293 zebrafish TRPN1-YFP, Fluo-8 calcium fluorescence; 100% = response to 87 µM carbachol; activation, % at 3 µM; 220,000 tested, 0.18% active;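 active means activation above its plate's cutoff, the mean activation of test wells on that plate plus 3 SD, cut at about 19% in these data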;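 further: 0% = DMSO alone and 100% = 87 µM carbachol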
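Material: zebrafish TRPN1-YFP in HEK293 cells; Doses: single test compound dose, 3 µM nominal, 0.3% DMSO; Timing: dye loading 1 h at 37 °C, then 30 min room temperature; Technique: intracellular calcium fluorescence with Fluo-8; Benchmarks: high carbachol 87 µM, low DMSO alone.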
V1R ag counter – activates human V1a receptor in oxytocin agonist counter-screen; P37288; CHO-V1R cells, Fluo-8 calcium fluorescence, agonist mode; 0% DMSO, 100% 3 nM vasopressin; activation, % at 3 µM; 320,000 tested, 0.25% active; AID 2797;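 active means activation above the mean activation of all tested compounds plus 3 SD, per screening run, cut at about 20% in these data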;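 further: signal is peak over basal fluorescence ratio across a 100 second FLIPR read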
Target sequence (P37288 whole entry, looked up): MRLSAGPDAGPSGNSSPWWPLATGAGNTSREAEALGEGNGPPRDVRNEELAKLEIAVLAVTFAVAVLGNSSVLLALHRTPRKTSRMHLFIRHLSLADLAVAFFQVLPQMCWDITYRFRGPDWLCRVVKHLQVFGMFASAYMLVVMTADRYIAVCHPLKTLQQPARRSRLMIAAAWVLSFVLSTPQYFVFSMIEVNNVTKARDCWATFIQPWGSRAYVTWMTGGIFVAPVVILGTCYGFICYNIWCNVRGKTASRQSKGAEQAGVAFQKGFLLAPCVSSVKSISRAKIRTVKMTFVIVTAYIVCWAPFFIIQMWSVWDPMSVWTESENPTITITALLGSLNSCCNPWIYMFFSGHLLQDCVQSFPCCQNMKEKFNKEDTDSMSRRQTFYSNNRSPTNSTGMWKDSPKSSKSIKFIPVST
TRPML3 ag – agonists of human TRPML3 channel; activation, % at 3 µM; HEK293 TRPML3-YFP, Fluo-8 calcium fluorescence; 100% = the carbachol control signal; 220,000 tested, 0.29% active;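 active means activation above its plate's cutoff, the mean activation of the plate's test wells plus 3 SD, cut at about 12% in these data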;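 further: 0% = DMSO only wells and 100% = carbachol wells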
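system = HEK293 cells stably carrying human TRPML3-YFP | doses = one concentration, 3 µM nominal, 0.3% DMSO | timing = dye loading 1 h 37 °C then 30 min ambient, 125 s read | detection = Fluo-8 calcium dye fluorescence, ex 470-495, em 515-575 nm | benchmarks = high control carbachol 87 µM, low control DMSO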
OXTR ag confirm – confirmation of human oxytocin receptor agonists; shares compounds with OXTR ag; CHO-OTR cells, Fluo-8 calcium fluorescence, agonist; activation, % at 3 µM; 390 tested, 20% active; AID 434963;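 active means mean activation above about 20% derived from the earlier single-dose screen, limit read from the data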;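 further: peak over minimum fluorescence ratio per well during a 100 second FLIPR read; 0% = DMSO alone and 100% = oxytocin high control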
V1R ag counter 3x – V1R agonism in triplicate, counter-screen for OXTR agonists. shares compounds with OXTR ag. AID 434991. 390 tested, 10% active. activation, % at 3 µM. CHO-V1R cells, Fluo-8 calcium fluorescence, agonist;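 active means mean activation over triplicate exceeds the hit threshold set in the earlier primary screen, cut at about 20% in these data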;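 further: peak over basal fluorescence ratio within a 100 second read; 0% = DMSO alone and 100% = 3 nM vasopressin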
* marks the source's active call; other numbers are inactive results; nt = no result shown. Compounds with a hit are over-represented: about 0.59% of the library has one in this group of screens.

SMILES	OXTR ag	OXTR potentiate	zfTRPN1 agonist	V1R ag counter	TRPML3 ag	OXTR ag confirm	V1R ag counter 3x
COc1ccccc1Oc1ccc2c(c1)C(=O)N(c1ccc(O)cc1)C2=O	26*	-18	1	7	1	1	4
CCN1/C(=C/c2ccc3cc(C)ccc3[n+]2C)Sc2ccc3sccc3c21	nt	nt	17	nt	9	nt	nt
CC(Oc1ccc(Cl)cc1)C(=O)NNC(=S)NC(=O)c1ccco1 (stereo not drawn)	26*	-13	19	11	1	38*	42*
Cc1ccc(C)c(N2CCN(C(=O)c3cccn4c(=O)c5sccc5nc34)CC2)c1	31*	-13	0	9	1	10	5
CN(C)CCCN(C(=O)CCc1ccccc1)c1nc2ccc(Cl)cc2s1	24*	-12	1	14	3	6	2
Cc1ccc(-c2c(C#N)c(N)n(-c3ccc(C)cc3)c(=O)c2C#N)cc1	10	-11	0	9	1	nt	nt
CCc1ccc(OCCNc2cc(N3CCNC(C)C3)ccc2[N+](=O)[O-])cc1 (stereo not drawn)	18	-7	nt	11	nt	nt	nt
N#C/C(=C\c1ccc(N2CCOCC2)o1)c1nc2ccccc2[nH]1	43*	-23	2	16	2	176*	259*
COC(=O)C1=C(C)OC(N)=C(C#N)C1c1ccccc1F (stereo not drawn)	0	4	-1	0	0	nt	nt
O=C(O)c1ccccc1C(=O)c1ccc(N2CCCC2)c([N+](=O)[O-])c1	1	0	3	1	1	nt	nt
CN(CC(=O)Nc1cccc(F)c1)C(=O)c1cccnc1Sc1ccccc1Cl	0	-5	nt	0	nt	nt	nt
O=C(Cn1cnc2cc([N+](=O)[O-])ccc2c1=O)NC1CCS(=O)(=O)C1 (stereo not drawn)	1	8	0	0	-2	nt	nt
Oc1ccc(Cl)cc1CNCc1ccc(Cl)nc1	20*	-2	nt	16	nt	21*	13
CC(=O)Nc1ccc(NC(=O)COC(=O)C2(c3ccc(Cl)cc3)CCCC2)cc1	20*	-11	11	18	4	13	12
Cc1cccc(N2CCN(C(=O)c3nn(C)c4c3CS(=O)(=O)c3ccccc3-4)CC2C)c1 (stereo not drawn)	1	-6	nt	3	nt	nt	nt
CCn1cc(C(=O)NCc2cccnc2)c(=O)c2cc(F)c(N3CCN(C(=O)c4ccco4)CC3)cc21	-2	-7	0	0	1	nt	nt
CC1(C(=O)OCC(=O)Nc2ccc(S(=O)(=O)N3CCOCC3)cc2)CC1(Cl)Cl (stereo not drawn)	7	-8	nt	6	nt	nt	nt
COc1ccc(-c2csc(N(CCCN(C)C)C(=O)c3ccccc3C)n2)cc1	8	-2	nt	4	nt	nt	nt
Cc1ccc(S(=O)(=O)N2CCC[C@H]2C(=O)Nc2ccc(F)cc2C)cc1	1	-8	nt	0	nt	nt	nt
CN(/N=C/c1ccc(-c2ccc([N+](=O)[O-])cc2)o1)c1ccccc1	23*	-15	nt	18	nt	96*	100*
CC(C)N(CCNCC(O)COc1ccc(C(C)(C)c2ccccc2)cc1)C(C)C (stereo not drawn)	23*	-24	3	16	-1	10	4
CCN(CC)CCCN1CC(=O)N2[C@@H](Cc3c([nH]c4ccccc34)C2(C)C)C1=O	1	-10	nt	1	nt	nt	nt
COc1cc(CNCCO)cc(Cl)c1OCc1ccc(Cl)cc1Cl	20*	-7	2	9	4	8	2
O=C(Cc1cccs1)N(Cc1ccco1)C1(C(=O)NC2CCCC2)CCCCC1	20*	-19	-2	6	0	0	0
C=CCN1C(=O)C(Cc2ccccc2Cl)SC1=Nc1ccc(C(=O)O)cc1 (stereo not drawn)	21*	-12	2	10	0	8	8
SMILES	OXTR ag	OXTR potentiate	zfTRPN1 agonist	V1R ag counter	TRPML3 ag	OXTR ag confirm	V1R ag counter 3x
COc1ccc(C(=O)CSc2nnc(Cn3cnc4ccccc43)o2)cc1	20*	-23	8	15	4	10	10
Nc1nc2ccccc2n1CCOc1ccc(Br)cc1	21*	-15	nt	7	nt	1	0
CCN(CC(=O)Nc1cccc(OC)c1)CC(=O)Nc1cccc2ccccc12	0	-4	nt	1	nt	nt	nt
CN(C)CCCOc1ccc(C(C)(C)c2ccccc2)cc1	20*	-13	0	10	1	7	1
CC(Oc1ccc(F)cc1)C(=O)Nc1ccc(S(=O)(=O)NC2=NCCCCC2)cc1 (stereo not drawn)	25*	-12	nt	15	nt	28*	20
CCOc1ccc(NC(=O)C(C)Oc2ccc(C#N)cc2)cc1S(=O)(=O)N1CCCC1 (stereo not drawn)	20*	-10	nt	9	nt	16	8
C=CCN1C(=O)/C(=C/c2ccc(O)c(OC)c2)S/C1=N/c1nccs1	20*	-10	32*	18	16*	27*	38*
CCC(=O)NC(=S)NNC(=O)c1ccc(OC)cc1	0	-2	0	1	0	nt	nt
CCc1ccc(NC(=O)COc2cccc(-n3cnnn3)c2)cc1	3	-12	nt	5	nt	nt	nt
CCOC(=O)/C(C#N)=C/Nc1ccccc1NS(=O)(=O)c1cccc(C(C)=O)c1	50*	-1	0	2	0	1	1
O=c1oc2cc(O)ccc2cc1-c1nc2c(s1)CCc1ccccc1-2	26*	-5	25*	14	8	160*	181*
NC(=O)c1ccc(NC(=O)c2ccc(COc3ccc(F)cc3)o2)cc1	7	-8	nt	5	nt	nt	nt
CN1CCN(S(=O)(=O)c2ccc(N(C)Cc3ccc(C(F)(F)F)cc3)c([N+](=O)[O-])c2)CC1	20*	-12	nt	16	nt	10	6
COc1cc(/C=C2\Oc3cc(O)ccc3C2=O)ccc1O	22*	-11	nt	12	nt	13	21*
Cc1ccnc(N/C=C(\C#N)c2nc(-c3cccc(Br)c3)cs2)c1	31*	-9	4	20	2	128*	162*
COc1ccc(CC2(CO)CCN(CC3=Cc4cc(Cl)ccc4OC3)CC2)cc1	23*	-33	5	19	2	14	12
C/C(CC(=O)Nc1ccc2c(c1)OCCO2)=N\NC(=O)c1ccccn1	1	-10	0	0	0	nt	nt
Cc1c2ccccc2nc2c(F)c(NC(C)C)c(F)c(F)c12	20*	-6	1	11	1	51*	66*
CN1CCC(N(C)S(=O)(=O)c2ccc(NC(=O)COc3ccc(Br)cc3Cl)cc2)CC1	25*	-17	nt	12	nt	9	8
